ChEMBL document CHEMBL1152411, “Antiplasmodial isoflavanones from the roots of Sophora mollis” (J Nat Prod, 2009)
pIC50: −log10 of the molar value.

Assays:
CHO = experiment: Cytotoxicity against CHO cells by MTT assay; format: cell-based, Cricetulus griseus; details: for IC50: cho; for pIC50: Cricetulus griseus, CHO, read-out: IC50
Summary of the method: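 Chinese hamster ovary (CHO) cells; growth and survival measured by MTT assay. Samples run in triplicate on one occasion, with emetine dihydrochloride as reference drug.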

Plasmodium falciparum = experiment: Antiplasmodial activity against chloroquine-sensitive Plasmodium falciparum D10; format: functional, organism-based; details: for pIC50: Plasmodium falciparum, D10, read-out: IC50
Summary of the method: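 Asexual erythrocytic-stage P. falciparum kept in continuous in vitro culture (Trager–Jensen). Activity measured by the parasite lactate dehydrogenase assay, with chloroquine diphosphate as reference drug.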

[1] = Selectivity index, ratio of IC50 for CHO cells to IC50 for chloroquine-sensitive Plasmodium falciparum D10; format: toxicity, cell-based; details: hamster; read-out: Ratio IC50

| Structure (SMILES) | IC50 (CHO) | pIC50 (Plasmodium falciparum) | pIC50 (CHO) | selectivity ratio [1] | IC50 (Plasmodium falciparum) |
| --- | --- | --- | --- | --- | --- |
| O=c1c(-c2ccc(O)cc2)coc2c(O)c(O)ccc12 | Not Active | 4.75 |  |  |  |
| O=c1cc(-c2ccc(O)c(O)c2)oc2cc(O)ccc12 |  | 4.71 | 4.31 | 3 |  |
| Oc1ccc2c(c1)OC[C@@H]1c3cc4c(cc3O[C@H]21)OCO4 [(+)-MAACKIAIN] | Not Active | 3.75 |  |  |  |
| CC[C@H]1CN2CCc3cc(OC)c(OC)cc3[C@@H]2C[C@@H]1C[C@H]1NCCc2cc(OC)c(OC)cc21 [EMETINE] |  |  | 6.92 |  |  |
| O=C(/C=C/c1ccc(O)cc1)c1ccc(O)cc1O [ISOLIQUIRITIGENIN] |  | 4.49 | 4.34 | 1 |  |
| COc1cc2ccc(=O)oc2cc1O [SCOPOLETIN] | Not Active | 3.31 |  |  |  |
| COc1c([C@]2(O)COc3c4c(cc(O)c3C2=O)OC(C)(C)CC4)ccc2c1CCC(C)(C)O2 [SOPHONOROL C] | Not Active | 4.89 |  |  |  |
| COc1c(O)cc([C@]2(O)COc3cc(O)cc(O)c3C2=O)c(OC)c1CC=C(C)C [SOPHONOROL D] |  | 3.98 | 3.77 | 2 |  |
| COc1ccc([C@]2(O)COc3c(CC=C(C)C)c(O)cc(O)c3C2=O)c(OC)c1CC=C(C)C [SOPHONOROL E] |  | 4.89 | 3.77 | 13 |  |
| COc1cc(O)c2c(c1CC=C(C)C)OC[C@@](O)(c1ccc(O)c(CC=C(C)C)c1OC)C2=O [SOPHONOROL F] |  | 4.39 |  | 3 |  |
| CC1(C)C=Cc2c(ccc([C@]3(O)COc4cc(O)cc(O)c4C3=O)c2O)O1 [SOPHORONOL A] | Not Active |  |  |  | Not Active |
| COc1c([C@]2(O)COc3cc(O)cc(O)c3C2=O)ccc2c1C=CC(C)(CO)O2 (stereo not given in full) [SOPHORONOL B] | Not Active |  |  |  | Not Active |
| COc1c(C2(O)COc3cc(O)cc(O)c3C2=O)ccc2c1C=CC(C)(C)O2 (stereo not given) [SOPHORONOL] |  | 3.94 | 3.65 | 2 |  |
